Measured values of several laboratories.
Each line is one published result; the experiments were not run side by side.

O=C(Nc1ccc(C(F)(F)F)cc1)Nc1cccc([N+](=O)[O-])c1  IC50 (LAD2; degranulation): 0.37 µM
COC1CCN(C(=O)/C=C/c2nn(CC3CCCC3)c3ncnc(N)c23)CC1  EC50 (OE33; cell growth or viability, resazurin; 5 days): > 30 µM
CC(C)(C)c1cnc(CSc2cnc(NC(=O)C3CCN(CCCCCSc4cccc5c4CN(C4CCC(=O)NC4=O)C5=O)CC3)s2)o1 (stereo not drawn)  viability (HH; cell growth or viability, CCK-8; 0.2 µM): 0%
CC(=O)Nc1ccc(Oc2nnc(-c3ccc(Cl)cc3)c3ccccc23)cc1  cell death (HepG2; cell growth or viability, MTT; 2.5 µM): 93.5%
CNc1ncc2c(/C=C/C(=O)N3CCCCC3)nn(CC3CCCC3)c2n1  EC50 (OE33; cell growth or viability, resazurin; 5 days): > 30 µM
CC(=NNC(=S)Nc1ccccc1)c1ccc(Nc2nnc(-c3ccc(Cl)cc3)c3ccccc23)cc1  cell death (HepG2; cell growth or viability, MTT; 5 µM): 95.1%
CNc1ncc2c(/C=C/C(=O)N3CCC(OC)CC3)nn(C(C)C)c2n1  EC50 (OE33; cell growth or viability, resazurin; 5 days): 13.1 µM
CCOC(=O)c1nn(-c2cccc(Cl)c2)/c(=N/N=C(\C)c2ccc(NC(=O)c3ccccc3)cc2)s1  viability (HepG2; cell growth or viability, MTT; 0.156 µM): 25.9%
CNc1ncc2c(/C=C/C(=O)O)nn(CC3CCCC3)c2n1  EC50 (OE33; cell growth or viability, resazurin; 5 days): > 30 µM
O=C(Nc1ccc([N+](=O)[O-])cc1)Nc1ccc(C(F)(F)F)cc1  IC50 (LAD2; degranulation): 0.17 µM
Nc1ncnc2c1c(/C=C/C(=O)O)nn2CC1CCCC1  EC50 (OE33; cell growth or viability, resazurin; 5 days): > 30 µM
CC(C)(C)c1cnc(CSc2cnc(NC(=O)C3CCN(C(=O)COCCOCCSc4cccc5c4C(=O)N(C4CCC(=O)NC4=O)C5=O)CC3)s2)o1 (stereo not drawn)  viability (HH; cell growth or viability, CCK-8; 50 nM): 97.9%
O=C(C=Cc1ccccc1)Nc1ccc(Oc2nnc(-c3ccc(Cl)cc3)c3ccccc23)cc1  cell death (HepG2; cell growth or viability, MTT; 2.5 µM): 87.9%
CC(C)(C)c1cnc(CSc2cnc(NC(=O)C3CCN(CCCCCCCSc4cccc5c4C(=O)N(C4CCC(=O)NC4=O)C5=O)CC3)s2)o1 (stereo not drawn)  viability (HH; cell growth or viability, CCK-8; 0.1 µM): 92.7%
CNc1ncc2c(/C=C/C(=O)N3CCC(OC)CC3)nn(CC3CCCC3)c2n1  EC50 (OE33; cell growth or viability, resazurin; 5 days): 6.72 µM
O=C(Nc1ccc(Oc2nnc(-c3ccc(Cl)cc3)c3ccccc23)cc1)c1ccccc1  cell death (HepG2; cell growth or viability, MTT; 0.312 µM): 67.5%
CC(C)(C)c1cnc(CSc2cnc(NC(=O)C3CCN(CCCCCCCCSc4cccc5c4CN(C4CCC(=O)NC4=O)C5=O)CC3)s2)o1 (stereo not drawn)  IC50 (HH; cell growth or viability, trypan blue; 48 h): 0.114 µM
CC(=NNC(=O)c1ccccc1Br)c1ccc(Nc2nnc(-c3ccc(Cl)cc3)c3ccccc23)cc1  cell death (HepG2; cell growth or viability, MTT; 0.312 µM): 14.6%
CC(=O)c1nn(-c2ccc(C)cc2)/c(=N/N=C(\C)c2ccc(NC(=O)c3ccccc3)cc2)s1  viability (HepG2; cell growth or viability, MTT; 0.312 µM): 5.09%
CC(=NNC(N)=S)c1ccc(Nc2nnc(-c3ccc(Cl)cc3)c3ccccc23)cc1  viability (HepG2; cell growth or viability, MTT; 78 nM, 24 h): 95.6%
C=CC(=O)NC1CCN(c2ncc3ncnc(Nc4ccc(Oc5ccc6c(c5)ncn6C)c(C)c4)c3n2)CC1  EC50 (SH-10-TC; cell growth or viability): 0.0743 µM
